The source of these data is ChEMBL document CHEMBL1121999 (J Med Chem, 1982).

Active and inactive are the calls of the source. No cut-off for these calls is given here. A value given as a limit tells only on which side of the number the result lay.

Test [1] addresses GABA-A receptor; anion channel. The test is described as follows: Inhibition of 2 nM [3H]muscimol binding to Gamma-aminobutyric acid (GABA-A) receptor in rat brain crude synaptic membranes. Format: cell membranes, Membrane.
For a further test, the species on record is Rattus norvegicus. The experiment in a line: […] effect on [3H]-GABA release from rat cortical synaptosomes at 100 uM (No effect). The format is functional. The settings on record: Brain.
For test [2], the target named is GABA transporter (Rattus norvegicus) (UniProt P31647+P23978+P31646+P48056). The experiment in a line: In vitro maximal effect for synaptosomal GABA uptake at 100 uM. The format is functional. The gist of the method: (§1)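 Rat whole brain minus cerebellum was homogenized at 4 °C in 0.32 M sucrose and spun at 1000g for 10 min, then at 27000g for 20 min to give the P₂ synaptosome pellet. Uptake and transaminase were measured together: 100 μM compound with 25 μM [³H]GABA in Krebs-Ringer phosphate buffer, 10 min at room temperature. Reactions were stopped with 1 mM GABA plus 1 mM succinic acid and centrifuged. Supernatant went onto Dowex 50 and tissue radioactivity was counted. Results are given as % of drug-free control.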

Test [3] addresses 4-aminobutyrate aminotransferase, mitochondrial (Rattus norvegicus) (UniProt P50554). The test is described as follows: In vitro inhibition of succinate formation in the synaptosomal Gamma-amino-N-butyrate transaminase assay at 100 uM. Format: functional. The gist of the method: as §1

Chain of GABA transporter (Rattus norvegicus) (P31646 whole entry, looked up): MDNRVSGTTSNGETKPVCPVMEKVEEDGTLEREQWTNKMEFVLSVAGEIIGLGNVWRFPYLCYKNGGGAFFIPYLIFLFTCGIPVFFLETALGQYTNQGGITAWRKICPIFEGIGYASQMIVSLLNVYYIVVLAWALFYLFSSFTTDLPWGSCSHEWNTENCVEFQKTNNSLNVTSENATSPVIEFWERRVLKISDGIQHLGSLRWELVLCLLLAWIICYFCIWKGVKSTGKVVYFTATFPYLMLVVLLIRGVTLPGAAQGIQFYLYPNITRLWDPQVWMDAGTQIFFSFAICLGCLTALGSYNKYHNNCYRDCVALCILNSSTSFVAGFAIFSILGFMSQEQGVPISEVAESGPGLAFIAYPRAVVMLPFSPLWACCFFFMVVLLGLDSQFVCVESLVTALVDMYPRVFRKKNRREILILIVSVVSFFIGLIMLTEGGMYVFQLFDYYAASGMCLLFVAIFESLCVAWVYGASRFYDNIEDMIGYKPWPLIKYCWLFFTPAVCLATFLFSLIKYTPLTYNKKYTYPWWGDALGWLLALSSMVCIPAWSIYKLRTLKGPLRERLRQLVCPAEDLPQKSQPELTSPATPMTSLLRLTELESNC
Chain of GABA transporter (Rattus norvegicus) (P31647 whole entry, looked up): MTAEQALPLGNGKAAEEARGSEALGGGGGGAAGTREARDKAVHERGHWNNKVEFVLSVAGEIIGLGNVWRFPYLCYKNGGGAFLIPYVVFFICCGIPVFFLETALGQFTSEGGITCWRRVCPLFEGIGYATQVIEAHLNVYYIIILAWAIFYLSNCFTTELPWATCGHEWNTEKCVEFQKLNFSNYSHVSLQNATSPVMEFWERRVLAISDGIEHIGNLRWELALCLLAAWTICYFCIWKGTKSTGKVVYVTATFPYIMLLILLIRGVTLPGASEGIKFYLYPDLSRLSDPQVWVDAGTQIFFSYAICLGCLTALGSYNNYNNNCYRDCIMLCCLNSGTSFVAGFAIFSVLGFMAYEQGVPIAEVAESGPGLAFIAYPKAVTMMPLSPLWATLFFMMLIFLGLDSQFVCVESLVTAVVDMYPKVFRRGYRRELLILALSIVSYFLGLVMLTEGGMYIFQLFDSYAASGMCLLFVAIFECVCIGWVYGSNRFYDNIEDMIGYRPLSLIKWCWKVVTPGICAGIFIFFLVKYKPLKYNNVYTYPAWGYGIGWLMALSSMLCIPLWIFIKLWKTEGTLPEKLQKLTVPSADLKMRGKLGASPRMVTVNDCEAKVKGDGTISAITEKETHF
Chain of GABA transporter (Rattus norvegicus) (P48056 whole entry, looked up): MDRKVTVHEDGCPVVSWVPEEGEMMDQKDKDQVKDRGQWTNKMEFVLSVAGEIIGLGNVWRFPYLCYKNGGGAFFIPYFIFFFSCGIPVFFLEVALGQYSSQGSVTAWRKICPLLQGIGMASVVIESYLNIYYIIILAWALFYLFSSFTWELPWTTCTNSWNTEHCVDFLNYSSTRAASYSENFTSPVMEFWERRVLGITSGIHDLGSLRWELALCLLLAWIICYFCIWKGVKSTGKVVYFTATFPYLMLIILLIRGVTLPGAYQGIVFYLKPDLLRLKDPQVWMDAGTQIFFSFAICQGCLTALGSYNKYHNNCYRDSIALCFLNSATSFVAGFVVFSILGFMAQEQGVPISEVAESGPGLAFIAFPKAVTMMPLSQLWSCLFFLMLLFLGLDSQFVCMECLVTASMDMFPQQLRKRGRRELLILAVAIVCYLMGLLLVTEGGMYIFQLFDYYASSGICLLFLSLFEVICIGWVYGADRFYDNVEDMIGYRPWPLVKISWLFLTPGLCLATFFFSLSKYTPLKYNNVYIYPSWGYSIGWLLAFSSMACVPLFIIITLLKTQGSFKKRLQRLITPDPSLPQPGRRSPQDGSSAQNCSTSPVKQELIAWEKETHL
Chain of 4-aminobutyrate aminotransferase, mitochondrial (Rattus norvegicus) (P50554 28-500 limits assumed): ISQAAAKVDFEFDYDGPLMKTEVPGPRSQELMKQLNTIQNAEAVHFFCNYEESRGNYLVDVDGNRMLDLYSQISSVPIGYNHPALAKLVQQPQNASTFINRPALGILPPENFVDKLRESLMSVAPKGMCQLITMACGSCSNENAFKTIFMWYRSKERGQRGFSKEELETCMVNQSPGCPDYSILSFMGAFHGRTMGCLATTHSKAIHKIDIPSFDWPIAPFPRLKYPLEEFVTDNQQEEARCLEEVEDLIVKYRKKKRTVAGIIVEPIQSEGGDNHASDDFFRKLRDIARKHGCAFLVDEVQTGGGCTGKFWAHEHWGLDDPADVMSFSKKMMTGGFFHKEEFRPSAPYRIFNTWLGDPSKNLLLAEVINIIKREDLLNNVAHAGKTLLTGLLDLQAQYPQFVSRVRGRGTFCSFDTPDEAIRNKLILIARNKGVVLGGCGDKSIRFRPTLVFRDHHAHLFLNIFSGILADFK

The term IC50 denotes the midpoint of a concentration-inhibition curve. The low end stands for greater potency in that assay, the high end for weaker potency in that assay. In general, inhibition refers to the relative decrease from the control value, in per cent. High values mean strong suppression, low ones little suppression. Take `CN1C(=O)Nc2cccc(CN)c2S1(=O)=O`: in test [1], the IC50 was above 20 µM. In addition, the outcome in the test filed under Rattus norvegicus was inactive. In test [2], this molecule displayed an Effect of 30%. Also, the inhibition in test [3] turned out to be 30%.

Regarding `NC(=O)C(=O)O`, in test [3], the inhibition turned out to be 60%.

For `CC1=NS(=O)(=O)c2ccc(CN(C)C)cc2N1`, the IC50 in test [1] is above 20 µM. Moreover, the outcome in the test filed under Rattus norvegicus was inactive. The same molecule had an Effect in test [2] of 30%. The molecule further showed an inhibition in test [3] of 30%.

As to `CN(C)Cc1ccc2c(c1)NC(=O)N(C)S2(=O)=O`, the IC50 in test [1] is above 20 µM. Also, in the test filed under Rattus norvegicus, the outcome was inactive. This molecule also displayed an Effect in test [2] of 30%. The molecule further registered an inhibition in test [3] of 30%.

Regarding `CC1=NS(=O)(=O)c2c(CN)cccc2N1`, in test [1], the IC50 is above 20 µM. The result in the test filed under Rattus norvegicus was inactive. In test [2], this molecule came in with an Effect of 30%. The molecule further returned an inhibition in test [3] of 30%.

As to `O=C(O)C1CCCNC1` (stereo unspecified), the inhibition in test [3] came to 70%.

On to `CN1C(=O)Nc2cc(CN)ccc2S1(=O)=O`, for which, in test [1], the IC50 was above 20 µM. In the test filed under Rattus norvegicus, the result was inactive. This molecule also yielded an Effect in test [2] of 30%. This molecule gave an inhibition in test [3] of 30%.

For the molecule `CC1=NS(=O)(=O)c2ccc(CN)cc2N1`, the IC50 in test [1] is above 20 µM. Moreover, in the test listed under Rattus norvegicus, the outcome was inactive. Besides, the Effect in test [2] is 30%. The molecule further came in with an inhibition in test [3] of 30%.
